For assay [1], the system named is PC-3. The assay can be described thus: Cytotoxicity in human PC3 cells incubated for 48 hrs by MTT assay. It is filed as functional, cell-based. The settings on record: PC-3, 48 h. A digest of the protocol: (§1)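 Cells (1 × 10^4/well) were seeded in medium with 10% FBS and left 24 h at 37 °C. Compound diluted in medium was then added, alongside a vehicle control, for 48 h. MTT (5 mg/mL stock) was added for 4 h, formazan dissolved in DMSO and absorbance read at 570 nm. IC50 taken as the concentration giving 50% inhibition.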

Assay [2] deals with BT-549. Briefly: Cytotoxicity in human BT549 cells incubated for 48 hrs by MTT assay. It counts as functional, cell-based. The settings on record: BT-549, 48 h. A digest of the protocol: as §1
(Tetrazolium dyes change colour on reduction, which living cells bring about.)

In assay [3] the test system is HCT-116. The assay can be described thus: Cytotoxicity in human HCT116 cells incubated for 48 hrs by MTT assay. It counts as functional, cell-based. The conditions noted are these: HCT-116, 48 h. A digest of the protocol: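 Cells (1 × 10^4/well) were seeded in medium with 10% FBS and left 24 h at 37 °C. Compound diluted in medium was then added, alongside a vehicle control, for 48 h. MTT (5 mg/mL stock) was added for 4 h, formazan dissolved in DMSO and absorbance read at 570 nm.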

For assay [4], the system named is DU-145. Briefly: Cytotoxicity in human DU145 cells incubated for 48 hrs by MTT assay. It counts as functional, cell-based. The conditions noted are these: DU-145, 48 h. The gist of the method:
as §1

The subject of assay [5] is HCT-15. The assay can be described thus: Cytotoxicity in human HCT15 cells incubated for 48 hrs by MTT assay. It counts as functional, cell-based. The conditions noted are these: HCT-15, 48 h. A digest of the protocol: as §1
Assay [6] has as its system MDA-MB-453. Briefly: Cytotoxicity in human MDA-MB-453 cells incubated for 48 hrs by MTT assay. The conditions noted are these: MDA-MB-453, 48 h. It is filed as functional, cell-based. A digest of the protocol: as §1
Assay [7] concerns Calf thymus DNA. Briefly: Binding affinity to calf thymus DNA assessed as increase in relative viscosity of DNA-compound complex at 5 uM by viscometry. It is filed as nucleic-acid assay. The settings on record: Bos taurus. A digest of the protocol: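 Viscosity titration of test compound (5 µM) into CT-DNA (50 µM) in 100 mM Tris-HCl pH 7.0. Rolling-ball viscometer, ball fall time read at angles of 20° to 70°, Peltier-held temperature, viscosity calculated at 25 °C.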

The source made the active and inactive calls. No cut-off for these calls is given here.

As to `COc1ccc2cc(-c3nc4ccccc4[nH]3)c3cc(OC)c(OC)cc3c2c1`, the IC50 in assay [1] was above 20 µM; in assay [2], 11.4 µM; in assay [3] it was above 20 µM; in assay [4] it was 17.2 µM; in assay [5] it was above 20 µM; in assay [6] it was above 20 µM.

In the case of `COc1cc2cc(-c3nc4cc(C)cc(C)c4[nH]3)c3cc(OC)c(OC)cc3c2cc1OC`, the IC50 in assay [1] is 18.3 µM; in assay [2], 7.15 µM; in assay [3] it was above 20 µM; in assay [4], above 20 µM; in assay [5], above 20 µM; in assay [6] it was above 20 µM.

Regarding `CC[n+]1c(-c2ccccc2)c2cc(N)ccc2c2ccc(N)cc21`, the outcome in assay [7] was Active.

`COc1cccc2c1C(=O)c1c(O)c3c(c(O)c1C2=O)C[C@@](O)(C(=O)CO)C[C@@H]3O[C@H]1C[C@H](N)[C@H](O)[C@H](C)O1` [DOXORUBICIN]: in assay [7], the outcome was Active. In assay [4], this compound returned an IC50 of 1.91 µM.

With `COc1cc2cc(-c3nc4ccc(C(=O)O)cc4[nH]3)c3cc(OC)c(OC)cc3c2cc1OC`, the IC50 in assay [1] is 10.2 µM; in assay [2], above 20 µM; in assay [3], 9.92 µM; in assay [4] it was 12.7 µM; in assay [5], 8.34 µM; in assay [6] it was 10.6 µM.

`COc1cc2cc(-c3nc4cc(Cl)ccc4n3Cc3cc(C)cc(C)c3)c3cc(OC)c(OC)cc3c2cc1OC`: the IC50 was 12.8 µM in assay [1]; above 20 µM in assay [2]; above 20 µM in assay [3]; above 20 µM in assay [4]; 15.6 µM in assay [5]; 16.5 µM in assay [6].

As for `COc1ccc2cc(-c3nc4ccc(Cl)cc4[nH]3)c3cc(OC)c(OC)cc3c2c1`, the IC50 in assay [1] is 7.24 µM; in assay [2], 14.2 µM; in assay [3] it was 11.3 µM; in assay [4], above 20 µM; in assay [5] it was above 20 µM; in assay [6] it was above 20 µM. Besides, the outcome in assay [7] was Active.

Regarding `COc1cc2cc(-c3nc4cc(Cl)ccc4n3Cc3ccccc3)c3cc(OC)c(OC)cc3c2cc1OC`, the IC50 in assay [1] is 11.5 µM; in assay [2], above 20 µM; in assay [3] it was above 20 µM; in assay [4] it was above 20 µM; in assay [5], 10.3 µM; in assay [6] it was 17.3 µM.

For the compound `COc1cc2cc(-c3nc4ccc(F)cc4[nH]3)c3cc(OC)c(OC)cc3c2cc1OC`, the IC50 is 14.6 µM in assay [1]; 10.8 µM in assay [2]; above 20 µM in assay [3]; above 20 µM in assay [4]; 9.42 µM in assay [5]; above 20 µM in assay [6].

Take `COc1cc2cc(-c3nc4ncc(Br)cc4[nH]3)c3cc(OC)c(OC)cc3c2cc1OC`: the IC50 in assay [1] is above 20 µM; in assay [2], above 20 µM; in assay [3], above 20 µM; in assay [4], 10 µM; in assay [5] it was above 20 µM; in assay [6], above 20 µM.

Turning to `COc1ccc2cc(-c3nc4ncc(Br)cc4[nH]3)c3cc(OC)c(OC)cc3c2c1`, the IC50 is 11.3 µM in assay [1]; 7.91 µM in assay [2]; above 20 µM in assay [3]; above 20 µM in assay [4]; above 20 µM in assay [5]; above 20 µM in assay [6].

For the compound `COc1cc2cc(-c3nc4ccc(C)cc4[nH]3)c3cc(OC)c(OC)cc3c2cc1OC`, the IC50 in assay [1] was above 20 µM; in assay [2], above 20 µM; in assay [3], above 20 µM; in assay [4], 8.21 µM; in assay [5] it was above 20 µM; in assay [6], above 20 µM.

For the compound `O=c1[nH]cc(F)c(=O)[nH]1` [FLUOROURACIL], the IC50 in assay [3] stood at 8.62 µM; in assay [4], 2.18 µM.

On to `COc1cc2cc(-c3nc4ccc(Br)cc4[nH]3)c3cc(OC)c(OC)cc3c2cc1OC`, for which the IC50 in assay [1] was 15.7 µM; in assay [2], above 20 µM; in assay [3], above 20 µM; in assay [4] it was above 20 µM; in assay [5] it was above 20 µM; in assay [6] it was 15.1 µM.

Take `COC(=O)Nc1nc2cc(C(=O)c3cccs3)ccc2[nH]1` [NOCODAZOLE]: the IC50 stood at 1.84 µM in assay [1], 1.06 µM in assay [3], 1.14 µM in assay [4] and 0.91 µM in assay [6].

For the compound `COc1ccc2nc(-c3cc4cc(OC)c(OC)cc4c4cc(OC)c(OC)cc34)[nH]c2c1`, the IC50 in assay [1] was 13.1 µM; in assay [2], 11.5 µM; in assay [3] it was 8.91 µM; in assay [4] it was above 20 µM; in assay [5], 10.2 µM; in assay [6], 9.98 µM.

For `COC(=O)c1ccc2nc(-c3cc4cc(OC)c(OC)cc4c4cc(OC)c(OC)cc34)[nH]c2c1`, the IC50 in assay [1] was 16.7 µM; in assay [2], above 20 µM; in assay [3], above 20 µM; in assay [4], 17.2 µM; in assay [5], above 20 µM; in assay [6], above 20 µM.

Consider `CN1CCN(c2ccc3[nH]c(-c4ccc5[nH]c(-c6ccc(O)cc6)nc5c4)nc3c2)CC1`, for which the outcome in assay [7] was inactive.

Take `COc1ccc2cc(-c3nc4cc(Cl)ccc4n3Cc3ccccc3)c3cc(OC)c(OC)cc3c2c1`: the IC50 in assay [1] was above 20 µM; in assay [2] it was above 20 µM; in assay [3] it was above 20 µM; in assay [4], above 20 µM; in assay [5], 14.1 µM; in assay [6], 7.2 µM.

With `COc1cc2cc(-c3nc4ccc(Cl)cc4[nH]3)c3cc(OC)c(OC)cc3c2cc1OC`, the IC50 in assay [1] was 18.9 µM; in assay [2], above 20 µM; in assay [3], above 20 µM; in assay [4] it was above 20 µM; in assay [5], above 20 µM; in assay [6], 9.42 µM.

With `COc1cc2cc(-c3nc4ccccc4[nH]3)c3cc(OC)c(OC)cc3c2cc1OC`, the IC50 in assay [1] is 12.8 µM; in assay [2], above 20 µM; in assay [3], above 20 µM; in assay [4], 18.9 µM; in assay [5], above 20 µM; in assay [6], above 20 µM.

A word on the IC50: it is the midpoint of a concentration-inhibition curve. High values mean weaker potency in that assay, low ones greater potency in that assay.

The values above are taken from ChEMBL document CHEMBL4190344, “Synthesis of substituted phenanthrene-9-benzimidazole conjugates: Cytotoxicity evaluation and apoptosis inducing studies” (Eur J Med Chem, 2017).
